Bounds are passed on as bounds.

Results on 22 compounds are retold here after ChEMBL document CHEMBL1124994, “New and versatile approaches to the synthesis of CPP-related competitive NMDA antagonists. Preliminary structure-activity relationships and pharmacological evaluation” (J Med Chem, 1990).

The target in test [1] is Glutamate NMDA receptor. As to the kind of experiment: Inhibition of N-methyl-D-aspartate glutamate receptor by using [3H]CPP as a radioligand from the rat cortical membranes. Format: cell membranes, Membrane.
Test [2] concerns the target T1, Glutamate NMDA receptor (Rattus norvegicus) (UniProt P35439+Q00959+Q00960+Q00961+Q62645+Q8VHN2+Q9R1M7). As to the kind of experiment: Binding affinity for glutamate-stimulated TCP binding site of N-methyl-D-aspartate glutamate receptor from rat brain by using [3H]TCP as radioligand; Antagonist. To be noted: filed as antagonist. In a few lines: (§1)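 Rat whole brain minus cerebellum and brain stem; crude synaptic membranes stored at -70 °C, then treated with 0.01% Triton X-100 in 50 mM Tris-HCl pH 7.6 for 30 min at 37 °C and washed three times. Incubation with 15 mg wet tissue and 1 nM [3H]TCP in 5 mM Tris-HCl pH 8.0, 1 h, 25 °C. Filtration through PEI-treated glass-fiber filters, scintillation counting. Nonspecific binding defined with 100 µM (+)-SKF 10047.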

Test [3] concerns the target Glutamate NMDA receptor. Briefly: Compound was tested for inhibition of N-methyl-D-aspartate glutamate receptor by using [3H]CPP as a radioligand from the rat cortical membranes. Format: cell membranes, Membrane.
The target of test [4] is T1, Glutamate NMDA receptor (Rattus norvegicus). As to the kind of experiment: Binding affinity for glutamate-stimulated TCP binding site of N-methyl-D-aspartate glutamate receptor from rat brain by using [3H]-TCP as radioligand; ant = antagonist. To be noted: filed as antagonist. In a few lines:
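Crude synaptic membranes from rat whole brain minus cerebellum and brainstem, stored at -70 °C, treated with 0.01% Triton X-100 in 50 mM Tris-HCl pH 7.6 at 37 °C for 30 min, then washed. Incubated with 15 mg tissue and 1 nM [3H]TCP in 5 mM Tris-HCl pH 8.0 for 1 h at 25 °C. Filtered on PEI-treated filters, counted by scintillation. Nonspecific binding: 100 µM (+)-SKF 10047.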

The target is the same in test [5]. Briefly: Binding affinity for glutamate-stimulated TCP binding site of N-methyl-D-aspartate glutamate receptor from rat brain by using [3H]TCP as radioligand; Agonist. Particulars: filed as agonist. In a few lines:
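Rat whole brain minus cerebellum and brainstem, crude synaptic membranes stored at -70 °C; thawed, treated with 0.01% Triton X-100 in 50 mM Tris-HCl pH 7.6 at 37 °C for 30 min, washed ≥3 times. Test agents incubated with 15 mg tissue (wet weight) and [3H]TCP 1 nM in 5 mM Tris-HCl pH 8.0, 1 h, 25 °C. Filtration, scintillation counting; nonspecific binding with 100 μM (+)-SKF 10047.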

The target is the same in test [6]. To be noted: filed as agonist.
Test [7] has the same target. Briefly: Binding affinity for glutamate-stimulated TCP binding site of N-methyl-D-aspartate glutamate receptor from rat brain by using [3H]TCP as radioligand;Antagonist. Particulars: filed as antagonist. The gist of the method:
as §1

In test [8] the target is Glutamate NMDA receptor. As to the kind of experiment: Compound was tested for inhibition of [3H]CPP binding from N-methyl-D-aspartate glutamate receptor in the rat cortical membranes. Format: cell membranes, Membrane.
Test [9] deals with Glutamate NMDA receptor. Briefly: Binding affinity was determined by the ability to displace [3H]-CPP from N-methyl-D-aspartate glutamate receptor of rat brain. In a few lines:
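Radioligand displacement of [3H]CPP from rat cortical crude synaptic membranes.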

`CN1CCN(CCCP(=O)(O)O)CC1C(=O)O` (stereo not given): the IC50 on Glutamate NMDA receptor [1] came out at 47.7 µM. This counts as double-digit micromolar. On the same count and under the same terms, the same measure for `O=C(O)C1CN(c2cccc(P(=O)(O)O)c2)CCN1` (stereo not given): 83 µM. Regarding `O=C(O)C1CN(CCP(=O)(O)O)CCN1` (stereo not given), in [2], the GSTCP activity entry was “Antagonist”. The IC50 at Glutamate NMDA receptor [1] is 9.8 µM. `O=C(O)C1CN(CP(=O)(O)O)CCN1` (stereo not given): the GSTCP activity entry in test [2] is “Antagonist”. Also, the IC50 on Glutamate NMDA receptor [3] came to 0.32 µM. On Glutamate NMDA receptor [1], `CP(=O)(O)CCCN1CCNC(C(=O)O)C1` (stereo not given) yielded an IC50 of 0.78 µM. In [4], the GSTCP activity result is “Antagonist”.

`O=C(O)C1CN(CCCP(=O)(O)O)CCN1CCC=C(c1ccccc1)c1ccccc1` (stereo not given) registered an IC50 on Glutamate NMDA receptor [1] above 100 µM.

Turning to `O=C(O)C1CN(CCCP(=O)(O)O)CCN1` (stereo not given), at Glutamate NMDA receptor [1], the IC50 was found to be 0.079 µM. Further, the GSTCP activity result in test [5] is “Agonist”. Consider `O=C(O)[C@@H]1C[C@H](CP(=O)(O)O)CCN1` [SELFOTEL], for which, in test [2], the GSTCP activity result is “Antagonist”. At Glutamate NMDA receptor [1], this compound had an IC50 of 0.065 µM. `O=C(O)C1CN(CCCP(=O)(O)O)CCN1CCC(c1ccccc1)c1ccccc1` (stereo not given): the half-maximal inhibitory concentration (IC50) on Glutamate NMDA receptor [3] was above 100 µM. Consider `N[C@@H](CCC(=O)O)C(=O)O`, for which, in test [6], the GSTCP activity entry is “Agonist”. As for `O=C(O)C1CN(CCCCP(=O)(O)O)CCN1` (stereo not given), in [2], the GSTCP activity entry was “Antagonist”. Besides, the IC50 on Glutamate NMDA receptor [1] stood at 48 µM. Regarding `O=C(O)C1CN(c2ccccc2P(=O)(O)O)CCN1` (stereo not given), the IC50 at Glutamate NMDA receptor [3] is above 100 µM.

On Glutamate NMDA receptor [1], `NC(CCCCCP(=O)(O)O)C(=O)O` (stereo not given) [AP-7] gave an IC50 of 0.76 µM. Further, the GSTCP activity entry in test [4] was “Antagonist”. With `O=C(O)CCCN1CCNC(C(=O)O)C1` (stereo not given), the IC50 on Glutamate NMDA receptor [1] came to 0.85 µM. Also, the GSTCP activity entry in test [7] is “Antagonist”.

`O=C(O)c1ccccc1C(=O)N1CCNC(C(=O)O)C1` (stereo not given): the IC50 at Glutamate NMDA receptor [1] was above 100 µM. Take `CN[C@H](CC(=O)O)C(=O)O` [N-METHYL-D-ASPARTIC ACID (NMDA)]: the GSTCP activity result in test [6] was “Agonist”. This compound also displayed an IC50 on Glutamate NMDA receptor [8] of 4.55 µM. The compound `O=C(O)C1CN(Cc2cccc(CP(=O)(O)O)c2)CCN1` (stereo not given) yielded an IC50 on Glutamate NMDA receptor [1] above 100 µM.

Take `O=C(O)C1CN(C(c2ccccc2)P(=O)(O)O)CCN1` (stereo not given): in [2], the GSTCP activity entry is “Antagonist”. The half-inhibitory concentration (IC50) turned out to be 5.8 µM on Glutamate NMDA receptor [1] and 13.3 µM at Glutamate NMDA receptor [8]. Consider `O=C(O)CN1CCNC(C(=O)O)C1` (stereo not given), for which, in test [2], the GSTCP activity result is “Antagonist”. This compound also yielded an IC50 on Glutamate NMDA receptor [1] of 16 µM. `O=C(O)C1CN(CCCP(=O)(O)O)CCN1CCCCc1ccccc1` (stereo not given) had a concentration for half-maximal inhibition (IC50) at Glutamate NMDA receptor [1] above 100 µM. Same read-out and setting: the same measure for `O=C(O)C1CN(CCCP(=O)(O)O)CCN1CCCCC(c1ccccc1)c1ccccc1` (stereo not given): above 100 µM. Regarding `NC(CCCP(=O)(O)O)C(=O)O` (stereo not given), the GSTCP activity result in test [4] is “Antagonist”. For the same compound, the IC50 at Glutamate NMDA receptor [9] was found to be 0.29 µM.
